High-throughput results: PubChem, several laboratories
Sampled rows, rich in hits. Any-hit rate of the full collection: about 3.3%.
ABCB6 inh 2 = inhibitors of human ABC transporter ABCB6. Q9NP58. K562-ABCB6 porphyrin accumulation, flow cytometry, 1 h; stronger effect = lower value. fluorescence ratio to DMSO, % at 10 µM. 360,000 tested, 0.19% active. AID 602162;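 active = fluorescence ratio to DMSO below 75%, the collection mean minus 3 SD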;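 also: signal is porphyrin accumulated inside mitochondria; 100% equals median channel fluorescence of DMSO control wells; lower ratio means ABCB6 inhibition with less porphyrin fluorescence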
AHR activator = human AHR activation; P35869; 320,000 tested, 2.5% active; AHR-responsive luciferase reporter cells, luminescence; AID 2796; activation, % at 5 µM; in the data active = activation above about 47%;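 also: 0% = vehicle wells and 100% = reference agonist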
Target sequence (P35869 whole entry, looked up): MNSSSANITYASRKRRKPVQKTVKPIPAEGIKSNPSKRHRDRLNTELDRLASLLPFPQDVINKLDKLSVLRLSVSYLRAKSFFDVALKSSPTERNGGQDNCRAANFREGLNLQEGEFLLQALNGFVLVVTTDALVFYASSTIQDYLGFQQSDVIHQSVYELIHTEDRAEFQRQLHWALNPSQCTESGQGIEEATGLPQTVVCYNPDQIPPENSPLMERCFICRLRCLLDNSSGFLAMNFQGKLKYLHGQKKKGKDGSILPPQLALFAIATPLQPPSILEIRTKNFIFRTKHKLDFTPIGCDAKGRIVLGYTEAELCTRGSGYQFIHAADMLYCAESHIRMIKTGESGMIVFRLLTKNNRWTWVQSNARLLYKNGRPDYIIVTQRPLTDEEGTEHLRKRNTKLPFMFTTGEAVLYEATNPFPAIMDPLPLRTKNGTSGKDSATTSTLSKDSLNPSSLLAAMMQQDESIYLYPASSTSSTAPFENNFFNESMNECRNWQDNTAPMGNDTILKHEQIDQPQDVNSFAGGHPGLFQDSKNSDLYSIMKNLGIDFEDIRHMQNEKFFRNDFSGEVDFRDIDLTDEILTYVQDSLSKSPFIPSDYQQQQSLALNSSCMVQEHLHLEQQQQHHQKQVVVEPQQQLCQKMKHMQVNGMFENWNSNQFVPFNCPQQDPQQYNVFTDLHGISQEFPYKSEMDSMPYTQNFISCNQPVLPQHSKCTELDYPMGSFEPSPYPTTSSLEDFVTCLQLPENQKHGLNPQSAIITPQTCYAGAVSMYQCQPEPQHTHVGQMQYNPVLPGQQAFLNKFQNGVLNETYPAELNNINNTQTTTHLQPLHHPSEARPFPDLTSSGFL
STAT3 act = increases IL-6 driven STAT3 reporter signal | activation (% of control), % at 5.6 µM | U3A cells, IL-6 STAT3-luciferase reporter, luminescence; 100% = signal with IL-6 EC80 alone | 190,000 tested, 0.91% active;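 active = activation above the screen-wide mean of compound activation plus 3 SD, cut at about 130% in these data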;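 also: 0% = background luminescence of wells with medium and substrate only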
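Test system: human U3A cells carrying STAT3-luciferase construct; control set: IL-6-only wells as 100% reference; timing: compound pre-incubation 1 h before IL-6, then 6 h stimulation at 37 °C; also added: IL-6 stimulus at 33 ng/mL final; evaluation: % activation versus median of IL-6-stimulated wells; detection: reporter luminescence signal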
GAA850 FXN act = increases GAA850 frataxin promoter reporter activity; HEK293 lucGAA850 FXN promoter luciferase reporter, 24 h; percent of 10 µM SAHA response; activation, % at 6 µM; 360,000 tested, 0.56% active;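 active = activation above the average of all compounds screened plus 3 SD, cutoff fixed separately per campaign, cut at about 7.5% in these data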;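 also: 0% = DMSO wells and 100% = 10 µM SAHA wells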
* hit, by the source's call; . = no result shown.

SMILES | ABCB6 inh 2 | AHR activator | STAT3 act | GAA850 FXN act
O=C(Nc1ccccc1F)c1cc(-c2ccco2)nc2ccccc12 | 102 | 60* | . | 2
COc1cc2c(cc1NCc1ccccn1)oc1ccccc12 | 134 | 63* | 112 | 4
COc1ccc(C(=O)N2CC(=O)N(CCc3ccccc3)C(=O)C2)cc1OC | 96 | 22 | 144* | 0
COc1ccc(-n2c(C(C)n3nc(C)c([N+](=O)[O-])c3C)n[nH]c2=S)cc1 (stereo not given) | 97 | 0 | 107 | -4
Cn1c(=O)c(C(=O)NNC(=O)c2ccc(Br)cc2)c(O)c2ccccc21 | 103 | 34 | . | 1
CN(C(=O)c1cccc(NC(=O)Cc2ccc(NC(=O)C3CCCN(C(=O)C4CCCCC4)C3)cc2)c1)C1CC1 (stereo not given) | 101 | . | . | -2
Cc1ccc(C(=O)COC(=O)c2ccccc2N2C(=O)C3C4CCC(C4)C3C2=O)cc1C (stereo not given) | 98 | -4 | 97 | 1
COc1ccccc1C1C=C(c2ccc(C)cc2)Nc2nnnn21 (stereo not given) | 93 | 54* | 90 | 2
COc1ccc(/C=N/Nc2nc(-c3cccnc3)nc3ccccc23)cc1OC | 96 | 68* | . | -3
O=C(Nc1ccnn1C1CCN(C(=O)c2ccc(F)cc2)CC1)C1CCOC1 (stereo not given) | 94 | 1 | . | 1
CCOC(=O)c1ccc(NC(=O)COc2ccccc2CNCCc2ccccc2)cc1 | 105 | 50* | 109 | -4
COc1ccc(C(=O)Nc2ccccc2C(=O)Nc2cccc(C)n2)cc1 | 104 | 25 | . | 2
Cc1cccc(NC(=O)CSc2ccc(-c3cccnc3)nn2)c1 | 101 | 50* | . | -2
NNc1ccc(Cl)nn1 | 99 | 69* | . | 4
O=C(c1cccn2c(=O)c3cc(Br)ccc3nc12)N1CCN(c2ccccn2)CC1 | 89 | 74* | 106 | 1
OC[C@@H]1CN(Cc2ccc(-c3ccccc3)cc2)C[C@H](n2cnc3c(NC4CCC4)ncnc32)O1 | 90 | . | . | -5
C=CCNC(=O)c1ccccc1NC(=O)c1ccccc1C | 99 | 27 | 107 | 0
CCCCOc1ccc(Br)cc1/C(C)=N/NC1=NCCN1 | 94 | 57* | 97 | -4
CCN(c1ccccc1)S(=O)(=O)c1ccc(Oc2ccc(-n3ccnc3)cc2)nc1 | 94 | 59* | 91 | 0
COc1ccccc1Nc1nc(-c2sc(NC(=O)c3ccc([N+](=O)[O-])cc3)nc2C)cs1 | . | 19 | 88 | .
Clc1ccccc1OCCCCn1ccnc1 | 94 | 74* | 100 | 5
CCOC(=O)C(=O)Nc1cc(Cl)ccc1C | 100 | 0 | 100 | 2
COc1ccc(CCNc2cc(C)nc3c(-c4ccc(Cl)cc4)cnn23)cc1OC | 99 | 69* | 100 | -2
Cc1ccc(N2CCN(C(=O)c3cc(C(=O)c4ccccc4C)c[nH]3)CC2)c(C)c1 | 94 | 2 | 83 | 1
CC1CCC/C(=C\Nc2ccc3c(c2)OCO3)C1=O (stereo not given) | 105 | 5 | 117 | 1
SMILES | ABCB6 inh 2 | AHR activator | STAT3 act | GAA850 FXN act
O=C(O)CN1C(=O)/C(=C\c2cc(Br)ccc2OCc2ccc(Cl)cc2Cl)SC1=S | 103 | 64* | . | 2
Cc1cccnc1NC(=O)Nc1ccc(Cl)cc1 | 94 | 74* | . | 7
COc1cc2cc(CCCOC(=O)c3ccc4c(c3)OCO4)oc(=O)c2cc1OC | 97 | -4 | . | 1
O=C(Nc1cccc(Cl)c1)Nc1nnc([C@H]2C[C@H](O)[C@@H](CO)O2)s1 | 100 | . | . | 4
COCC1CCN(Cc2nc(-c3ccc(OC)cc3)no2)CC1 | 101 | 1 | 103 | 1
O=C1CSC(c2ccccc2[N+](=O)[O-])N1CCc1ccccc1 (stereo not given) | 99 | 18 | 127 | 2
Cc1c(C2(O)CCCCC2)[nH]c2cc(C(F)(F)F)ccc12 | 99 | 48* | . | 1
O=C(O)Cc1sc(N/N=C\c2ccccc2)nc1-c1ccccc1 | 120 | 75* | 97 | 1
Cc1sc2nc(SCC(=O)N3CCOCC3)[nH]c(=O)c2c1-c1ccccc1 | 100 | 49* | . | 0
CCc1ccc2[nH]c(C(=O)Nc3ccc(F)cc3Br)cc2c1 | 99 | 49* | . | 2
COc1cc2nc3occc3c(OC)c2cc1OC | 100 | -10 | 75 | 2
CCCCCc1nnc(N)s1 | 95 | -1 | 101 | 4
COc1ccc(/C=C/C(=O)OCCNC(=O)c2ccncc2)cc1OC | 97 | 9 | 105 | 1
O=C(CCl)N1c2ccccc2Oc2ccc3ccccc3c21 | 148 | . | . | 5
c1cncc(-c2nc(NCc3ccc4c(c3)OCO4)c3ccccc3n2)c1 | 98 | 64* | . | 0
O=C(NCc1cccnc1)c1c(O)c2cccc3c2n(c1=O)CCC3 | 99 | 77* | 109 | 3
CS/C(N)=N/N=C/c1cc(Br)cc(Br)c1O | 105 | 66* | . | 2
C=CCOn1c(=O)c(-c2cc3ccccc3o2)[n+]([O-])c2ccccc21 | 103 | 64* | 119 | 4
C/C(N)=C(/C#N)C(=O)CSc1nnc(COc2cc(C)ccc2C)o1 | 103 | 12 | 102 | -1
CCCn1c(NC(=O)c2ccc(F)cc2)nc2ccccc21 | 93 | 53* | 102 | 3
Cc1ccc(C(=O)Nc2cccnc2)cc1S(=O)(=O)N1CCOCC1 | 102 | 37 | 100 | 0
O=C(N/N=C/c1ccc2c(c1)OCO2)c1cc(-c2ccccc2)nc2ccccc12 | 99 | 51* | 93 | 1
CC(=O)N1CCN(C(=O)c2cc(S(=O)(=O)N(C)Cc3ccccc3)ccc2Cl)CC1 | 101 | . | . | 0
CCOc1ccccc1NC(=O)c1ccc2ccccc2c1 | 96 | 67* | . | 2
COc1ccc(-c2coc3cc(OC)cc(O)c3c2=O)cc1 | 103 | -8 | 102 | 1
SMILES | ABCB6 inh 2 | AHR activator | STAT3 act | GAA850 FXN act
O=C(Nc1ccccc1C(=O)Nc1ccc(F)cc1)c1ccco1 | 93 | 172* | . | 0
Clc1cccc(Nc2ncnc3ccc(Br)cc23)c1 | 98 | 41 | 95 | -8
O=C(O)c1ccc(COc2ccccc2/C=C2\NC(=O)N(Cc3ccccc3F)C2=O)cc1 | 97 | -1 | 97 | 3
COc1ccccc1C1(O)C(=O)Nc2ccccc21 (stereo not given) | 112 | -1 | . | -1
Cc1cccc(C)c1NC(=O)/C(C#N)=C/c1ccc(-c2ccc(C(=O)O)cc2)o1 | 96 | 2 | . | 4
Cn1c(O)c(/C=C2\C=Nc3ccccc32)sc1=Nc1ccc(C(=O)O)cc1 | 100 | 51* | . | 2
CCCCN(C(=O)c1ccccc1Br)C(c1ccc(OC)cc1)c1nc2ccccc2[nH]1 (stereo not given) | 96 | . | . | .
OCCN(CCO)Cc1ccc(Br)cc1 | 98 | 63* | 99 | -1
COc1ccc2c(C)cc(N3CCCCCC3)nc2c1 | 99 | 2 | 101 | -1
Cn1c(NC(=O)/C=C\c2ccccc2)cc(=O)n(C)c1=O | 101 | 50* | 108 | 7
O=Cc1c(Cl)nc2ccccn12 | 99 | 1 | 95 | -1
CCn1c(=O)c(C(=O)NCc2cccnc2)c(O)c2ccccc21 | 101 | 56* | 105 | 2
